Holding throughout (type): functional
Assay [1] concerns Staphylococcus aureus. As to the kind of experiment: Antibacterial activity against Staphylococcus aureus ATCC 25923 after 18 hrs by phase 1 broth microdilution method. As to conditions: ATCC 25923, 18 h. The gist of the method: (§1)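 Phase I: twofold serial dilutions in Tryptic Soy Broth, 96-well plates, concentrations […]. Stocks in DMSO/TSB 1:10 v/v, with final DMSO 5.0–0.01%. Inoculum was set to 0.5 McFarland, then diluted in saline and TSB. Plates ran 18 h at 35 °C. MIC is the lowest concentration without visible growth, in triplicate. Sterility was read at 24 and 48 h. Ampicillin, chloramphenicol and vancomycin were controls.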

For assay [2], the system named is Staphylococcus aureus. As to the kind of experiment: Antibacterial activity against Staphylococcus aureus ATCC 25923 after 18 hrs by phase 2 broth microdilution method. The note with it: ATCC 25923, 18 h. The essentials: (§2)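 Phase II narrowed the phase I MIC in Tryptic Soy Broth. Stock was made at twice the phase I MIC, then diluted 10% stepwise with TSB through column 11. Final DMSO was 2.5–1.0%. Positive growth control wells received TSB. Inoculum was prepared as in phase I and plates were incubated 18 h at 35 °C.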
For orientation: Broth dilution looks for growth in wells or tubes with falling amounts of substance.

The subject of assay [3] is Staphylococcus aureus. As to the kind of experiment: Antibacterial activity against multidrug-resistant Staphylococcus aureus 3SP/R33 after 18 hrs by phase 1 broth microdilution method. The essentials:
as §1

For assay [4], the system named is Staphylococcus aureus. Description: Antibacterial activity against multidrug-resistant Staphylococcus aureus 3SP/R33 after 18 hrs by phase 2 broth microdilution method. The gist of the method:
as §2

For assay [5], the system named is Staphylococcus aureus. Description: Antibacterial activity against multidrug-resistant vancomycin-intermediate Staphylococcus aureus VISA3 after 18 hrs phase 1 by broth microdilution method. The gist of the method:
as §1

Assay [6] deals with Staphylococcus aureus. As to the kind of experiment: Antibacterial activity against multidrug-resistant vancomycin-intermediate Staphylococcus aureus VISA3 after 18 hrs phase 2 by broth microdilution method. The gist of the method:
as §2

Assay [7] has as its system Staphylococcus aureus. Description: Antibacterial activity against Staphylococcus aureus ATCC 25923 after 18 hrs by broth microdilution method. As to conditions: ATCC 25923, 18 h. The gist of the method: (§3)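 Broth microdilution in Tryptic Soy Broth in 96-well plates, with DMSO as solvent at no more than 5% of the total. Inoculum was set to 0.5 McFarland and diluted in saline and TSB. Plates were incubated 18 h at 35 °C. MIC is the lowest concentration without visible growth. The MIC was determined in two phases, the second narrowing the first.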

Assay [8] has as its system Staphylococcus aureus. Description: Antibacterial activity against multidrug-resistant Staphylococcus aureus 3SP/R33 after 18 hrs by broth microdilution method. The essentials: as §3
Assay [9] relates to Staphylococcus aureus. As to the kind of experiment: Antibacterial activity against multidrug-resistant vancomycin-intermediate Staphylococcus aureus VISA3 after 18 hrs by broth microdilution method. The gist of the method:
as §3

Converted amounts (≈) assume the structure as drawn.

The term MIC denotes the smallest concentration in the dilution series that meets the test's criterion for growth inhibition.

For `Cc1ccc(C(=O)N/N=C/c2ccc3c(c2)no[n+]3[O-])cc1`, the MIC stood at 20 µg/mL (≈ 67.5 µM) in the assay on Staphylococcus aureus [1]; 21 µg/mL (≈ 70.9 µM) in the assay on Staphylococcus aureus [2]; 20 µg/mL (≈ 67.5 µM) against Staphylococcus aureus [3]; 21 µg/mL (≈ 70.9 µM) in the assay with Staphylococcus aureus [4]; 20 µg/mL (≈ 67.5 µM) against Staphylococcus aureus [5]; 21 µg/mL (≈ 70.9 µM) in the assay with Staphylococcus aureus [6].

Turning to `O=C(N/N=C/c1ccc2c(c1)no[n+]2[O-])c1ccc(Br)cc1`, the minimal inhibitory concentration (MIC) in the assay on Staphylococcus aureus [1] was found to be 10 µg/mL (≈ 27.7 µM); in the assay on Staphylococcus aureus [2] it was 18 µg/mL (≈ 49.8 µM); in the assay with Staphylococcus aureus [3], 10 µg/mL (≈ 27.7 µM); against Staphylococcus aureus [4] it was 18 µg/mL (≈ 49.8 µM); against Staphylococcus aureus [5] it was 10 µg/mL (≈ 27.7 µM); in the assay on Staphylococcus aureus [6], 18 µg/mL (≈ 49.8 µM).

With `O=C(N/N=C/c1ccc2c(c1)no[n+]2[O-])c1ccc(Cl)cc1`, the MIC in the assay with Staphylococcus aureus [1] amounted to 10 µg/mL (≈ 31.6 µM); in the assay on Staphylococcus aureus [2], 15.3 µg/mL (≈ 48.3 µM); in the assay on Staphylococcus aureus [3], 10 µg/mL (≈ 31.6 µM); against Staphylococcus aureus [4], 15.3 µg/mL (≈ 48.3 µM); in the assay with Staphylococcus aureus [5] it was 10 µg/mL (≈ 31.6 µM); in the assay with Staphylococcus aureus [6], 15.3 µg/mL (≈ 48.3 µM).

On to `CC(=O)c1ccc(C(=O)N/N=C/c2ccc3c(c2)no[n+]3[O-])cc1`, for which the MIC came to 20 µg/mL (≈ 61.7 µM) against Staphylococcus aureus [1]; 21.2 µg/mL (≈ 65.4 µM) against Staphylococcus aureus [2]; 20 µg/mL (≈ 61.7 µM) in the assay on Staphylococcus aureus [3]; 21.2 µg/mL (≈ 65.4 µM) against Staphylococcus aureus [4]; 20 µg/mL (≈ 61.7 µM) against Staphylococcus aureus [5]; 21.2 µg/mL (≈ 65.4 µM) in the assay with Staphylococcus aureus [6].

Take `O=C(N/N=C/c1ccc2c(c1)no[n+]2[O-])c1ccccc1`: the MIC in the assay with Staphylococcus aureus [1] turned out to be 10 µg/mL (≈ 35.4 µM); in the assay on Staphylococcus aureus [2] it was 16.2 µg/mL (≈ 57.4 µM); against Staphylococcus aureus [3], 10 µg/mL (≈ 35.4 µM); with Staphylococcus aureus [4], 16.2 µg/mL (≈ 57.4 µM); in the assay with Staphylococcus aureus [5], 10 µg/mL (≈ 35.4 µM); with Staphylococcus aureus [6], 16.2 µg/mL (≈ 57.4 µM).

Consider `Nc1ccc(C(=O)N/N=C/c2ccc3c(c2)no[n+]3[O-])cc1`, for which the MIC against Staphylococcus aureus [1] came to 10 µg/mL (≈ 33.6 µM); with Staphylococcus aureus [2], 15.3 µg/mL (≈ 51.5 µM); with Staphylococcus aureus [3] it was 10 µg/mL (≈ 33.6 µM); in the assay with Staphylococcus aureus [4], 15.3 µg/mL (≈ 51.5 µM); in the assay with Staphylococcus aureus [5], 10 µg/mL (≈ 33.6 µM); in the assay with Staphylococcus aureus [6] it was 15.3 µg/mL (≈ 51.5 µM).

As for `N#Cc1ccc(C(=O)N/N=C/c2ccc3c(c2)no[n+]3[O-])cc1`, the MIC worked out at 20 µg/mL (≈ 65.1 µM) against Staphylococcus aureus [1]; 26.2 µg/mL (≈ 85.3 µM) with Staphylococcus aureus [2]; 20 µg/mL (≈ 65.1 µM) with Staphylococcus aureus [3]; 26.2 µg/mL (≈ 85.3 µM) with Staphylococcus aureus [4]; 20 µg/mL (≈ 65.1 µM) against Staphylococcus aureus [5]; 26.2 µg/mL (≈ 85.3 µM) against Staphylococcus aureus [6].

`O=C(N/N=C/c1ccc2c(c1)no[n+]2[O-])c1ccc(O)cc1`: the minimum inhibitory concentration (MIC) in the assay with Staphylococcus aureus [1] came out at 20 µg/mL (≈ 67.1 µM); in the assay with Staphylococcus aureus [2], 26.2 µg/mL (≈ 87.8 µM); in the assay with Staphylococcus aureus [3], 20 µg/mL (≈ 67.1 µM); in the assay with Staphylococcus aureus [4], 26.2 µg/mL (≈ 87.8 µM); against Staphylococcus aureus [5], 20 µg/mL (≈ 67.1 µM); with Staphylococcus aureus [6] it was 26.2 µg/mL (≈ 87.8 µM).

`O=C(N/N=C/c1ccc2c(c1)no[n+]2[O-])c1ccc(F)cc1`: the MIC against Staphylococcus aureus [1] came to 10 µg/mL (≈ 33.3 µM); against Staphylococcus aureus [2], 14.6 µg/mL (≈ 48.6 µM); in the assay on Staphylococcus aureus [3] it was 10 µg/mL (≈ 33.3 µM); in the assay on Staphylococcus aureus [4], 14.6 µg/mL (≈ 48.6 µM); against Staphylococcus aureus [5] it was 10 µg/mL (≈ 33.3 µM); in the assay with Staphylococcus aureus [6] it was 14.6 µg/mL (≈ 48.6 µM).

On to `O=C(N/N=C/c1ccc2c(c1)no[n+]2[O-])c1ccc(I)cc1`, for which the MIC was 20 µg/mL (≈ 49 µM) against Staphylococcus aureus [1]; 23.6 µg/mL (≈ 57.8 µM) against Staphylococcus aureus [2]; 20 µg/mL (≈ 49 µM) with Staphylococcus aureus [3]; 23.6 µg/mL (≈ 57.8 µM) against Staphylococcus aureus [4]; 20 µg/mL (≈ 49 µM) in the assay with Staphylococcus aureus [5]; 23.6 µg/mL (≈ 57.8 µM) against Staphylococcus aureus [6].

Turning to `O=C(N/N=C/c1ccc2c(c1)no[n+]2[O-])c1ccc(C(F)(F)F)cc1`, the MIC amounted to 10 µg/mL (≈ 28.6 µM) against Staphylococcus aureus [1]; 13.1 µg/mL (≈ 37.4 µM) with Staphylococcus aureus [2]; 10 µg/mL (≈ 28.6 µM) with Staphylococcus aureus [3]; 13.1 µg/mL (≈ 37.4 µM) against Staphylococcus aureus [4]; 10 µg/mL (≈ 28.6 µM) in the assay on Staphylococcus aureus [5]; 13.1 µg/mL (≈ 37.4 µM) against Staphylococcus aureus [6].

`COc1ccc(C(=O)N/N=C/c2ccc3c(c2)no[n+]3[O-])cc1`: the MIC against Staphylococcus aureus [1] turned out to be 10 µg/mL (≈ 32 µM); in the assay on Staphylococcus aureus [2] it was 16.2 µg/mL (≈ 51.9 µM); against Staphylococcus aureus [3] it was 10 µg/mL (≈ 32 µM); in the assay with Staphylococcus aureus [4], 16.2 µg/mL (≈ 51.9 µM); with Staphylococcus aureus [5], 10 µg/mL (≈ 32 µM); with Staphylococcus aureus [6] it was 16.2 µg/mL (≈ 51.9 µM).

As to `CN(C)c1ccc(C(=O)N/N=C/c2ccc3c(c2)no[n+]3[O-])cc1`, the MIC with Staphylococcus aureus [1], against Staphylococcus aureus [3] and in the assay with Staphylococcus aureus [5] was over 80 µg/mL throughout.

For the compound `NS(=O)(=O)c1ccc(C(=O)N/N=C/c2ccc3c(c2)no[n+]3[O-])cc1`, the MIC against Staphylococcus aureus [1], in the assay on Staphylococcus aureus [3] and against Staphylococcus aureus [5] was over 80 µg/mL in each case.

`CC1(C)S[C@@H]2[C@H](NC(=O)[C@H](N)c3ccccc3)C(=O)N2[C@H]1C(=O)O` [AMPICILLIN]: the MIC in the assay on Staphylococcus aureus [7] amounted to 0.1 µg/mL (≈ 0.286 µM).

With `O=C(N[C@H](CO)[C@H](O)c1ccc([N+](=O)[O-])cc1)C(Cl)Cl` [CHLORAMPHENICOL], the MIC was 2 µg/mL (≈ 6.19 µM) in the assay on Staphylococcus aureus [7], 32 µg/mL (≈ 99 µM) against Staphylococcus aureus [8] and 32 µg/mL (≈ 99 µM) against Staphylococcus aureus [9].

These data come from ChEMBL document CHEMBL1153439, “Design, synthesis, antimicrobial activity and molecular modeling studies of novel benzofuroxan derivatives against Staphylococcus aureus” (2009).
